The record followed here is ChEMBL document CHEMBL3244114, “Synthesis of 11 beta,13 beta- and 13 beta,16 beta-propano steroids: probes of hormonal activity” (J Med Chem, 1979).

The source made the active and inactive calls. The calls are words filed in the database; no cut-off is given here.

Data set [1] has as its target T1, Progesterone receptor (Oryctolagus cuniculus) (UniProt P06186).
T1 sequence (whole entry): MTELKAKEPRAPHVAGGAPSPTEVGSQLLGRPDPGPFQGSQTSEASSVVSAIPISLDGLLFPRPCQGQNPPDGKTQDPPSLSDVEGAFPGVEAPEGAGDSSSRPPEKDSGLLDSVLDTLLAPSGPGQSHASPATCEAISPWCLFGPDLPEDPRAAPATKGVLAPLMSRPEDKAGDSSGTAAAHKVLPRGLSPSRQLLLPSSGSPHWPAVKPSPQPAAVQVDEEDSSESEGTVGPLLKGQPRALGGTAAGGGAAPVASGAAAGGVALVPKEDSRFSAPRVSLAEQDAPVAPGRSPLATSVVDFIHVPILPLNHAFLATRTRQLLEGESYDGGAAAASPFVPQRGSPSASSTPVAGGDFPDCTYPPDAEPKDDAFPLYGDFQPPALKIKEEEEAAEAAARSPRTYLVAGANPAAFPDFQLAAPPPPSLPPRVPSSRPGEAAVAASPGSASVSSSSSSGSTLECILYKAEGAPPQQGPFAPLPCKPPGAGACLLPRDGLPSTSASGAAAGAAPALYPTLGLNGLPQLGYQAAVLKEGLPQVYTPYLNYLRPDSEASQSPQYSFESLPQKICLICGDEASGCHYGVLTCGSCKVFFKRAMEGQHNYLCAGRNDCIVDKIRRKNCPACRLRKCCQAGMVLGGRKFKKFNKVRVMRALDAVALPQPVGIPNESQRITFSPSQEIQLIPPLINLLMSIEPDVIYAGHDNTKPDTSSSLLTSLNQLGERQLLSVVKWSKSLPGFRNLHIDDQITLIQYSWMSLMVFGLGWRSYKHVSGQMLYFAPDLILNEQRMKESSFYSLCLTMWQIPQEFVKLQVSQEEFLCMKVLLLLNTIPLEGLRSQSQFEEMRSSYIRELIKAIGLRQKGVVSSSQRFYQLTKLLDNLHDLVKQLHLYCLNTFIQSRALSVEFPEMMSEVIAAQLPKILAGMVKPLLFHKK
In words: Binding affinity to progesterone receptor in rabbit uterine cytosol relative to progesterone. The conditions noted are these: Uterus.

Data set [2] deals with Oryctolagus cuniculus. Nature of the data set: Antiprogestational activity in estradiol benzoate-primed rabbit at 10 to 15 mg, sc administered qd for 5 days by anti-Clauberg assay in presence of progesterone. The class given is functional, organism-based. Summed up:
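Immature rabbits (six) were primed with estradiol benzoate for 6 days. Each compound (10–15 mg) was then given with progesterone (0.8 mg) in sesame oil, subcutaneously, once daily for 5 days. The read-out was uterine stimulation. NICHD ran the assay.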

Data set [3] in a line: Solubility of the compound in carbon tetrachloride. The class given is physicochemical.
Data set [4] is filed under the species Oryctolagus cuniculus. Nature of the data set: Progestational activity in immature rabbit assessed as uterine stimulation by Clauberg assay. The class given is functional.

In turn, `C#C[C@]1(O)CC[C@H]2[C@@H]3CCC4=CC(=O)CC[C@@H]4[C@H]3CC[C@@]21C` displayed an Activity in data set [1] of 126%.

In the case of `C#C[C@]1(O)CC[C@H]2[C@@H]3CCC4=CC(=O)CC[C@@H]4[C@H]3CC[C@@]21CCCCl`, the Activity in data set [1] is 1%. For the same molecule, the result in data set [2] was inactive.

Regarding `C#CC1(O)CC[C@H]2[C@@H]3CCC4=CC(=O)CC[C@@H]4[C@H]3CC[C@@]21CC` (mixture of isomers), in data set [1], the Activity was 206%.

Consider `C#C[C@]1(O)CC[C@H]2[C@@H]3CCC4=CC(=O)CC[C@@H]4[C@H]3[C@@H](C)C[C@@]21C`, for which the Activity in data set [1] amounted to 390%.

Molecule `C#C[C@]1(O)CC[C@H]2[C@@H]3CCC4=CC(=O)CC[C@@H]4[C@H]3CC[C@@]21CCCOC(=O)CBr` came in with an Activity in data set [1] of 2%. In data set [2], the outcome was inactive.

On to `COc1ccc2c(c1)CCC1=C2[C@@H]2C[C@]3(CCC2O)[C@@H](OC(C)=O)CC[C@@H]13` (stereo partly drawn), for which the solubility result in data set [3] is “Insoluble”.

As for `C#C[C@]1(O)CC[C@H]2[C@@H]3CCC4=CC(=O)CC[C@@H]4[C@H]3[C@@H](C)C[C@@]21CC` (racemic), the Activity in data set [1] came to 151%.

`C#C[C@]1(O)[C@H]2CCC[C@@]13CC[C@H]1[C@@H](CCC4=CC(=O)CC[C@@H]41)[C@@H]3C2` (racemic) came in with an Activity in data set [1] of 1%. The outcome in data set [2] was inactive.

Take `C#C[C@]1(O)CC[C@H]2[C@@H]3CCC4=CC(=O)CC[C@@H]4[C@H]3CC[C@@]21CCC=O`: the Activity in data set [1] was determined as 21%; in data set [4], 5%. Further, the outcome in data set [2] was inactive.

`C#C[C@]1(O)CC[C@H]2[C@@H]3CCC4=CC(=O)CC[C@@H]4[C@H]3CC[C@@]21CCCO` returned an Activity in data set [1] of 2%. For the same molecule, the outcome in data set [2] was inactive.

For `C#C[C@]1(O)CC[C@H]2[C@@H]3CCC4=CC(=O)CC[C@@H]4[C@H]3[C@H]3CCC[C@]21C3` (racemic), in data set [1], the Activity was found to be 136%.

Regarding `C#C[C@]1(O)CC[C@H]2[C@@H]3CCC4=CC(=O)CC[C@@H]4[C@H]3CC[C@@]21CCCOC(C)=O`, the result in data set [2] was inactive.
